Test results: ChEMBL document CHEMBL1138476 (J Med Chem, 2009)
pIC50: −log10 of the molar value. In brackets after ≈: the same amount, converted by molar mass. Activity calls are given as the source filed them. No cut-off for these calls is given here.

Assays:
Rattus norvegicus [1] = experiment: Toxicity in rat assessed as time spent on rotarod at 3 mg/kg, po after 1 hr by rotarod test; type: organism-based; design: dose 3 mg/kg, route oral; details: in vivo
How it was run: (§1)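 Rats, n = 8 per dose, dosed po in 0.25% Methocel 1 h before testing, at 0, 1.0, 3.0, 10, 30 and 100 mg/kg. Read-out is time on rotorod (s), mean ± SEM, compared with the vehicle (zero-dose) group.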

Rattus norvegicus [2] = experiment: Toxicity in rat assessed as total distance traveled at 3 mg/kg, po after 1 hr by spontaneous locomotor test; type: organism-based; design: dose 3 mg/kg, route oral; details: in vivo
How it was run: (§2)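 Rat spontaneous locomotor activity test with oral dosing in 0.25% Methocel 1 h before testing, at doses up to 100 mg/kg. Values are mean ± SEM, with N rats per group, compared with the vehicle (zero-dose) group.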

Rattus norvegicus [3] = experiment: Toxicity in rat assessed as time spent on rotarod at 10 mg/kg, po after 1 hr by rotarod test; type: organism-based; design: dose 10 mg/kg, route oral; details: in vivo; how it was run: as §1
Rattus norvegicus [4] = experiment: Toxicity in rat assessed as total distance traveled at 10 mg/kg, po after 1 hr by spontaneous locomotor test; type: functional; how it was run: as §2
Rattus norvegicus [5] = experiment: Toxicity in rat assessed as total distance traveled at 100 mg/kg, po after 1 hr by spontaneous locomotor test; type: organism-based; design: dose 100 mg/kg, route oral; details: in vivo; how it was run: as §2
Rattus norvegicus [6] = experiment: Toxicity in rat assessed as time spent on rotarod at 30 mg/kg, po after 1 hr by rotarod test; type: organism-based; design: dose 30 mg/kg, route oral; details: in vivo; how it was run: as §1
Rattus norvegicus [7] = experiment: Toxicity in rat assessed as total distance traveled at 30 mg/kg, po after 1 hr by spontaneous locomotor test; type: functional; how it was run: as §2
[8] = molecular target: T1, Corticotropin-releasing factor receptor 1 (Rattus norvegicus, UniProt P35353); experiment: Displacement of [125I]Tyro-rat/human CRF from CRF1 receptor in rat cortical membrane by gamma counting; type: cell membranes
T1 sequence (P35353 whole entry): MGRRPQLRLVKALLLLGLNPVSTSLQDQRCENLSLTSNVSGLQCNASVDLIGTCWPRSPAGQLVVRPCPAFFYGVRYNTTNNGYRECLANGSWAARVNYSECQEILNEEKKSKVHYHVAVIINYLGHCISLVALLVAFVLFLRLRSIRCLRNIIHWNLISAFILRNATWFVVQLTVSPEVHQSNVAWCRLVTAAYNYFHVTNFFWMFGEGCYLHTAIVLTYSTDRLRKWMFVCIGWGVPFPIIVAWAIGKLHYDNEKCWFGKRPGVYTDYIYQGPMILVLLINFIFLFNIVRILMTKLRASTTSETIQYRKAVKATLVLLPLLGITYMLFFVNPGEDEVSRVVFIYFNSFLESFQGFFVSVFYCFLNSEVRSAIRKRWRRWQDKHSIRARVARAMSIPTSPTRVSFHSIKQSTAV
How it was run: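 Binding to CRF receptors in rat cortical homogenate.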

[9] = Lipophilicity log P of the compound; type: physicochemical; details: octanol/water
[10] = Aqueous solubility at pH 7; type: physicochemical; details: aqueous medium
[11] = Aqueous solubility at pH 7.4; type: physicochemical; details: aqueous medium
How it was run: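 Solubility measured in water at pH 7.4.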

[12] = Solubility in dilute HCl at pH 2.3; type: physicochemical
Rattus norvegicus [13] = experiment: Anxiolytic activity in rat assessed as increase in time spent on open arm at 18 mg/kg, po by elevated plus-maze test; type: functional, organism-based; design: dose 18 mg/kg
How it was run: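 Rat elevated plus maze: percent of test time spent in the open arms. Oral dosing in 0.25% Methocel 60 min before testing; n = 12 per dose, mean ± SEM. Analysed by ANOVA followed by Fisher's LSD comparisons against vehicle.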

Rattus norvegicus [14] = experiment: Anxiolytic activity in rat assessed as decrease in latency to exit dark chamber at 10 mg/kg, po by defensive withdrawal test relative to untreated control; type: functional; design: scale not given: the % may be the effect or the level left
How it was run: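 Rat defensive withdrawal: latency to leave the dark chamber and explore the open field, maximum 900 s. Dosed orally in 0.25% Methocel 60 min before testing; n = 8 per dose, mean ± SEM. Analysed by Kruskal–Wallis followed by Mann–Whitney U against vehicle.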

Rattus norvegicus [15] = experiment: Effect on gastrointestinal motility in fasted Sprague-Dawley rat assessed as distance of charcoal moved from stomach to cecum at 0.3 mg/kg, ip (RVb= 38.4+/-3.8 %); type: functional, Caecum; details: route intraperitoneal
[16] = Half life in Beagle dog at 1 mg/kg, po by cassette dosing; type: ADME, organism-based, Canis lupus familiaris; design: dose 1 mg/kg, route oral; details: in vivo
[17] = AUC in Beagle dog at 1 mg/kg, po by cassette dosing; type: ADME, organism-based, Canis lupus familiaris; design: dose 1 mg/kg, route oral; details: plasma
[18] = Cmax in Beagle dog at 1 mg/kg, po by cassette dosing; type: ADME, organism-based, Canis lupus familiaris; design: dose 1 mg/kg, route oral; details: in vivo
[19] = Volume of distribution at steady state in chimpanzee at 0.5 mg/kg, iv; type: ADME, organism-based, Pan troglodytes; design: dose 0.5 mg/kg, route intravenous; details: in vivo, read-out: Vdss
How it was run: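 Single chimpanzee given 0.5 mg/kg iv over 10 min (0.2 mL/kg) in 10% DMAC, 70% propylene glycol and deionized water. EDTA blood taken predose, at 6, 15 and 30 min, and at 2 to 96 h.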

[20] = Volume of distribution at steady state in rat at 1 mg/kg, iv and 5 mg/kg, po; type: ADME, organism-based; details: in vivo, read-out: Vdss
How it was run: (§3)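 Rats (n = 3) dosed iv at 1 mg/kg in 10% DMAC, 70% propylene glycol and deionized water, and orally at 5 mg/kg in 0.5% methylcellulose.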

[21] = Tmax in rat at 5 mg/kg, po; type: ADME, organism-based; design: dose 5 mg/kg, route oral; details: in vivo; how it was run: as §3
[22] = Clearance in chimpanzee at 0.5 mg/kg, iv; type: ADME, organism-based, Pan troglodytes; design: dose 0.5 mg/kg, route intravenous; details: in vivo
How it was run: (§4)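 Chimpanzee PK. Oral: 1 mg/kg in two alert animals, given as a 1 mg/mL suspension in 50–50 (v/v) 0.5% methylcellulose/Tang orange juice with 1% Tween-80. IV: 0.5 mg/kg in one animal in 10% DMAC, 70% propylene glycol and deionized water, infused over 10 min (0.2 mL/kg). EDTA blood was taken predose and at 2–96 h; iv sampling added 6, 15 and 30 min.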

[23] = Oral bioavailability in rat at 5 mg/kg; type: ADME, organism-based; details: in vivo
How it was run: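 Rats (n = 3) were dosed at 1 mg/kg iv in 10% DMAC, 70% propylene glycol and deionized water, and at 5 mg/kg po in 0.5% methylcellulose.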

[24] = Half life in Beagle dog by discrete dosing; type: ADME, organism-based, Canis lupus familiaris; details: in vivo
[25] = AUC (0 to infinity) in chimpanzee at 1 mg/kg, po; type: ADME, organism-based, Pan troglodytes; design: time infinity, dose 1 mg/kg, route oral; details: plasma; how it was run: as §4
[26] = Oral bioavailability in chimpanzee at 1 mg/kg; type: ADME, organism-based, Pan troglodytes; details: in vivo
How it was run: (§5)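 Two alert chimpanzees were given 1 mg/kg po as a 1 mg/mL suspension in 50:50 (v/v) 0.5% methylcellulose and Tang orange juice containing 1% Tween-80. EDTA blood was taken predose and at 2–96 h. Bioavailability was calculated against a 0.5 mg/kg iv dose given to one animal.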

[27] = AUC (0 to infinity) in chimpanzee at 0.5 mg/kg, iv; type: ADME, organism-based, Pan troglodytes; design: time infinity, dose 0.5 mg/kg, route intravenous; details: plasma; how it was run: as §4
[28] = Elimination half life in chimpanzee at 1 mg/kg, po; type: ADME, organism-based, Pan troglodytes; design: dose 1 mg/kg, route oral; details: in vivo, read-out: beta t1/2 (converted); how it was run: as §5
[29] = Elimination half life in chimpanzee at 0.5 mg/kg, iv; type: ADME, organism-based, Pan troglodytes; design: dose 0.5 mg/kg, route intravenous; details: in vivo, read-out: beta t1/2 (converted)
How it was run: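 One chimpanzee received 0.5 mg/kg iv over 10 min (0.2 mL/kg) in 10% DMAC, 70% propylene glycol and deionized water. Blood was drawn into EDTA predose and at 6, 15, 30 min and 2, 4, 6, 9, 12, 24, 36, 48, 72 and 96 h.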

[30] = Clearance in rat at 1 mg/kg, iv and 5 mg/kg, po; type: ADME, organism-based; details: in vivo
How it was run: (§6)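 Rats (n = 3) received 1 mg/kg iv in 10% DMAC, 70% propylene glycol and deionized water, or 5 mg/kg orally in 0.5% methylcellulose.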

[31] = Cmax in rat at 5 mg/kg, po; type: ADME, organism-based; design: dose 5 mg/kg, route oral; details: in vivo; how it was run: as §6
[32] = Cmax in chimpanzee at 1 mg/kg, po; type: ADME, organism-based, Pan troglodytes; design: dose 1 mg/kg, route oral; details: in vivo; how it was run: as §4
[33] = molecular target: T1, Corticotropin-releasing factor receptor 1; experiment: Agonist activity at CRF1 receptor in rat pituitary cells

Structure (SMILES): CNC1=Nc2ccc(Cl)cc2C(c2ccccc2)=[N+]([O-])C1 [CHLORDIAZEPOXIDE]
- Time (Rattus norvegicus [1]): 227 s
- Activity (Rattus norvegicus [2]): 4624 cm
- Time (Rattus norvegicus [3]): 128 s
- Activity (Rattus norvegicus [4]): 3981 cm
- Activity (Rattus norvegicus [5]): 1062 cm
- Time (Rattus norvegicus [6]): 114 s
- Activity (Rattus norvegicus [7]): 2162 cm

Structure (SMILES): CCN(CC)c1nc(C)nc2c(-c3cnc(OC)cc3C)c(C)nn12
- pIC50 [8]: 7.84

Structure (SMILES): CCC[C@H](C)Nc1nc(C)nc2c(-c3ccc(OC)nc3C)c(C)nn12
- pIC50 [8]: 8.35

Structure (SMILES): CCC(CC)Nc1nc(C)nc2c(-c3cnc(OC)cc3C)c(C)nn12
- pIC50 [8]: 8.52

Structure (SMILES): COCCN(CCOC)c1nc(C)nc2c(-c3cnc(N(C)C)cc3C)c(C)nn12
- pIC50 [8]: 7.04

Structure (SMILES): CCCCN(CC)c1nc(C)nc2c1c(C)cn2-c1c(C)cc(C)cc1C.Cl
- logP [9]: > 5
- solubility [10]: < 1 µg/mL

Structure (SMILES): CCCCN(CC)c1nc(C)nc2c(-c3c(C)cc(N(C)C)nc3C)c(C)nn12
- pIC50 [8]: 7.48

Structure (SMILES): CCC(CC)Nc1nc(C)nc2c(-c3c(C)cc(N(C)C)nc3C)c(C)nn12
- pIC50 [8]: 7.59

Structure (SMILES): COCC(COC)Nc1nc(C)nc2c(-c3ccc(Cl)cc3Cl)c(C)nn12
- logP [9]: 4.97
- solubility [11]: < 1 µg/mL
- solubility [12]: 230 µg/mL (≈ 561 µM)
- solubility [10]: < 1 µg/mL
- Activity (Rattus norvegicus [13]): Active
- Activity (Rattus norvegicus [14]): 72%

Structure (SMILES): C[N+](C)(C)CCOC(N)=O.[Cl-] [CARBACHOL]
- Activity (Rattus norvegicus [15]): 55.8%

Structure (SMILES): CCN(CC)c1nc(C)nc2c(-c3cnc(N(C)C)cc3C)c(C)nn12
- pIC50 [8]: 7.86

Structure (SMILES): CCN(CCOC)c1nc(C)nc2c(-c3ccc(OC)nc3C)c(C)nn12
- pIC50 [8]: 8.18

Structure (SMILES): CCCCN(CCC)c1nc(C)nc2c(-c3c(C)cc(N(C)C)nc3C)c(C)nn12
- pIC50 [8]: 7.89

Structure (SMILES): CC[C@H](C)Nc1nc(C)nc2c(-c3ccc(OC)nc3C)c(C)nn12
- half-life [16]: 7.9 h
- AUC [17]: 0.916 µM·h
- Cmax [18]: 168 nM
- pIC50 [8]: 8.15

Structure (SMILES): COCCN(CC1CC1)c1nc(C)nc2c(-c3ccc(OC)nc3C)c(C)nn12
- half-life [16]: 11.4 h
- AUC [17]: 1.73 µM·h
- Cmax [18]: 314 nM
- pIC50 [8]: 8.51

Structure (SMILES): COCCN(CCOC)c1nc(C)nc2c(-c3ccc(OC)cc3C)c(C)nn12.O=S(=O)(O)c1ccccc1
- half-life [16]: 10.1 h
- Vd [19]: 9.52 L/kg
- logP [9]: 4.76
- Vd [20]: 14.6 L/kg
- Tmax [21]: 0.5 h
- solubility [11]: < 1 µg/mL
- AUC [17]: 1.66 µM·h
- solubility [12]: 2500 µg/mL
- clearance [22]: 10.2 mL/min/kg
- bioavailability [23]: 51%
- half-life [24]: 27 h
- AUC(0-inf) [25]: 0.212 µM·h
- bioavailability [26]: 5.2%
- Cmax [18]: 369 nM
- AUC(0-inf) [27]: 2.04 µM·h
- half-life [28]: 16.5 h
- half-life [29]: 20.2 h
- clearance [30]: 20 mL/min/kg
- Cmax [31]: 851 nM
- Cmax [32]: 27 nM
- pIC50 [33]: 7.14

Structure (SMILES): CCCC(C)Nc1nc(C)nc2c(-c3ccc(OC)nc3C)c(C)nn12 (centres undefined)
- half-life [16]: 11.8 h
- AUC [17]: 0.955 µM·h
- Cmax [18]: 156 nM
- pIC50 [8]: 8.46

Structure (SMILES): CCCCN(CC)c1nc(C)nc2c(-c3ccc(OC)nc3C)c(C)nn12
- pIC50 [8]: 8.31
